What was measured:
[1] = target: T1, Protein farnesyltransferase (Homo sapiens, UniProt P49354+P49356); assay: Phenotypic reversion of H-Ras transformed NIH3T3 cells at 1.25 uM; format: functional, cell-based; settings: Mus musculus
[2] = target: T1, Protein farnesyltransferase; assay: Phenotypic reversion of H-Ras transformed NIH3T3 cells at 5 uM.; format: functional, cell-based; settings: Mus musculus
[3] = target: T1, Protein farnesyltransferase; assay: Inhibitory activity against human purified recombinant farnesyltransferase (hFT); format: protein-complex assay
Outline: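 Purified (>90%) recombinant human FT at 0.3 nM, with 10 μM ZnCl2. Activity was measured as incorporation of tritium from [3H]farnesyl pyrophosphate into recombinant human H-Ras. Result reported as IC50.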

Rat1 = assay: Inhibition of anchorage independent growth of H-Ras transformed Rat-1 cells.; format: functional, cell-based
Mus musculus [4] = assay: In vivo antitumor activity against Rat-1 tumors in mice at 10 mg/kg; format: functional
Outline: (§1)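 Female athymic Balb/c-background mice (18-22 g) were implanted ip with 1 × 10^6 in vitro-propagated H-Ras-transformed Rat-1 fibroblasts. Dosing was ip, once daily for 7 days from day 1, with compound in 10% ethanol/sterile water given within 1 h of dissolution. Groups were typically 6 treated and 8 control mice. Read-out was median survival as %T/C, with ≥125% counted active (Gehan's generalized Wilcoxon test).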

[5] = target: T1, Protein farnesyltransferase; assay: Inhibition of human purified recombinant farnesyltransferase (hFT) at 15 uM; format: protein-complex assay
[6] = target: T1, Protein farnesyltransferase; assay: Phenotypic reversion of H-Ras transformed NIH3T3 cells at 1.25/5 uM.; format: functional, cell-based; settings: Mus musculus
[7] = target: T1, Protein farnesyltransferase; assay: Phenotypic reversion of H-Ras transformed NIH3T3 cells by the compound at a concentration of 10 uM; format: functional, cell-based; settings: Mus musculus
Mus musculus [8] = assay: In vivo antitumor activity against Rat-1 tumors in mice at 90 mg/kg; format: functional; outline: as §1
Mus musculus [9] = assay: In vivo antitumor activity against Rat-1 tumors in mice at 30 mg/kg; format: functional; outline: as §1
[10] = target: T1, Protein farnesyltransferase; assay: Inhibition of human purified recombinant farnesyltransferase (hFT) at 90 uM; format: protein-complex assay

| SMILES | Reversion activity [1] [%] | Reversion activity [2] [%] | IC50 [3] [nM] | EC50 (Rat1) [nM] | other results |
| --- | --- | --- | --- | --- | --- |
| COCC[C@H]1CN(C(=O)c2cccc3ccccc23)CCN1C(=O)Cc1cnc[nH]1 |  |  | 34000 |  |  |
| O=C(c1cccc2ccccc12)N1CCN(CCCc2ncc[nH]2)c2ccccc2C1 |  |  | 590 |  |  |
| O=C(Nc1ccc2c(c1)N(Cc1c[nH]cn1)CCN(C(=O)c1cccc3ccccc13)C2)NC1CCCCC1 | 0 | 0 | 35.5 | 4000 |  |
| O=C(Nc1ccc2c(c1)N(Cc1c[nH]cn1)CCN(C(=O)c1cccc3ccccc13)C2)OC1CCCCC1 | 40 | 95 |  | 110 |  |
| NCCc1nc(CN2CCN(C(=O)c3cccc4ccccc34)Cc3ccccc32)c[nH]1 |  |  | 1300 |  |  |
| O=C(c1cccc2ccccc12)N1CCN(Cc2c[nH]cn2)Cc2ccccc21 |  |  |  | 3000 | Reversion activity [7]: 0% |
| O=C(c1ccccc1SCCO)N1CCN(Cc2c[nH]cn2)c2ccc(-c3ccccc3)cc2C1 | 0 | 90 |  | 200 |  |
| O=C(Nc1ccc2c(c1)N(Cc1c[nH]cn1)CCN(C(=O)c1cccc3ccccc13)C2)c1ccccc1 | 0 | 75 | 28.5 | 300 | T/C (Mus musculus [8]): 128% |
| Cc1cccc2c1N(Cc1c[nH]cn1)CCN(C(=O)c1cccc3ccccc13)C2 | 0 | 35 | 350 | 12000 |  |
| O=S(=O)(c1cccc2ccccc12)N1CCN(Cc2c[nH]cn2)c2ccccc2C1 |  |  | 480 |  |  |
| COc1ccc(C(=O)C(=O)N2CCN(Cc3c[nH]cn3)c3ccc(-c4ccccc4)cc3C2)cc1 | 0 | 90 |  | 900 |  |
| O=C(c1ccccc1OC(F)(F)F)N1CCN(Cc2cnc[nH]2)c2ccc(-c3ccncc3)cc2C1 |  |  | 24 |  |  |
| O=C(N1CCN(Cc2cnc[nH]2)c2ccccc2C1)N(c1ccccc1)c1ccccc1 |  |  | 1200 |  |  |
| Nc1ccc2c(c1)N(Cc1cnc[nH]1)CCN(C(=O)c1cccc3ccccc13)C2 |  |  | 1000 | 2400 |  |
| COc1ccc(C(=O)C(=O)N2CCN(Cc3cnc[nH]3)c3ccc(-c4ccccc4)cc3C2)cc1 |  |  | 91 |  |  |
| c1ccc(-c2ccc3c(c2)CN(Cc2cccc4ccccc24)CCN3Cc2cnc[nH]2)cc1 |  |  | 2970 |  |  |
| O=C(c1cccc2ccccc12)N1CCN(Cc2c[nH]cn2)c2ccc(Br)cc2C1 | 0 | 5 |  |  |  |
| O=C(Nc1ccc2c(c1)N(Cc1cnc[nH]1)CCN(C(=O)c1cccc3ccccc13)C2)OC1CCCCC1 |  |  | 28 |  |  |
| O=C(c1ccccc1-c1ccccc1)N1CCN(Cc2cnc[nH]2)c2ccccc2C1 |  |  | 320 |  |  |
| O=C(c1ccccc1-c1ccccc1)N1CCN(Cc2c[nH]cn2)c2ccccc2C1 |  |  |  | 700 | Reversion activity [7]: 25% |
| O=C(c1cccc2ccccc12)N1CCN(Cc2c[nH]cn2)c2ccc(-c3ccncc3)cc2C1 | 60 | 95 | 15.4 | 200 | T/C (Mus musculus [8]): 108% |
| O=C(c1cccc2ccccc12)N1CCN(Cc2cncn2Cc2ccccc2)c2ccccc2C1 |  |  | 1100 |  |  |
| O=C(c1cccc2ccccc12)N1CCN(Cc2cnc[nH]2)c2cc(Cl)ccc2C1 |  |  | 540 |  |  |
| O=C(c1cccc2ccccc12)N1CCN(CCc2c[nH]cn2)c2ccccc2C1 |  |  | 340 |  | Reversion activity [7]: 20% |
| O=C(N1CCN(Cc2c[nH]cn2)c2ccc(-c3ccccc3)cc2C1)N1CCCc2ccccc21 | 0 | 40 |  |  |  |
| COCC[C@H]1CN(C(=O)c2cccc3ccccc23)CCN1C(=O)c1c[nH]cn1 |  |  |  |  | inhibition [10]: 51% |

The next lines start with results.

| Reversion activity [1] [%] | Reversion activity [2] [%] | IC50 [3] [nM] | SMILES | EC50 (Rat1) [nM] | other results |
| --- | --- | --- | --- | --- | --- |
| 0 | 5 |  | N#C/N=C(/Nc1ccc(Cl)cc1)N1CCN(Cc2c[nH]cn2)c2ccc(-c3ccccc3)cc2C1 |  |  |
| 0 | 70 | 145 | O=C(c1cccc2ccccc12)N1CCN(Cc2c[nH]cn2)c2ccc(-c3cccnc3)cc2C1 | 1000 |  |
| 0 | 45 | 18.1 | O=C(Nc1ccc2c(c1)N(Cc1c[nH]cn1)CCN(C(=O)c1cccc3ccccc13)C2)C1CCCCC1 | 340 | T/C (Mus musculus [4]): 138% |
|  |  | 186 | O=C(c1cccc2ccccc12)N1CCN(Cc2cnc[nH]2)c2ccc(C3CCCCC3)cc2C1 |  |  |
|  |  | 205 | O=C(N1CCN(Cc2cnc[nH]2)c2ccc(-c3ccccc3)cc2C1)N1CCCc2ccccc21 |  |  |
|  |  | 168 | CC(=O)Nc1ccc2c(c1)N(Cc1cnc[nH]1)CCN(C(=O)c1cccc3ccccc13)C2 |  |  |
| 0 | 0 |  | CC(=O)Nc1ccc2c(c1)N(Cc1c[nH]cn1)CCN(C(=O)c1cccc3ccccc13)C2 |  |  |
|  | 0 |  | O=C(OCc1ccccc1)N1CCN(Cc2c[nH]cn2)c2ccc(-c3ccccc3)cc2C1 |  | inhibition [5]: 55%; Reversion activity [6]: 0% |
|  |  | 840 | NCc1ncc(CN2CCN(C(=O)c3cccc4ccccc34)Cc3ccccc32)[nH]1 |  |  |
|  |  | 58 | COc1ccc2ccccc2c1C(=O)N1CCN(Cc2cnc[nH]2)c2ccc(-c3ccccc3)cc2C1 |  |  |
| 85 | 95 |  | COc1ccc2ccccc2c1C(=O)N1CCN(Cc2c[nH]cn2)c2ccc(-c3ccccc3)cc2C1 | 550 |  |
|  |  | 460 | O=C(c1cccc2ccccc12)N1CCN(Cc2c[nH]cn2)c2ccccc2C1 | 6000 | Reversion activity [7]: 0% |
|  |  | 21000 | O=C(c1cccc2ccccc12)N1CCN(Cc2ncc[nH]2)c2ccccc2C1 |  |  |
| 0 | 0 |  | c1ccc(-c2ccc3c(c2)CN(c2nnnn2-c2ccccc2)CCN3Cc2c[nH]cn2)cc1 |  |  |
|  |  | 27000 | COCC[C@H]1CN(C(=O)c2cccc3ccccc23)CCN1C(=O)CCc1cnc[nH]1 |  |  |
|  |  | 2800 | O=C(c1cccc2ccccc12)N1CCN(Cc2cnc[nH]2)Cc2ccccc21 |  |  |
|  |  | 600 | O=C(c1ccccc1NCc1ccccc1)N1CCN(Cc2cnc[nH]2)c2ccccc2C1 | 2400 |  |

| Reversion activity [1] [%] | Reversion activity [2] [%] | IC50 [3] [nM] | SMILES | EC50 (Rat1) [nM] | other results |
| --- | --- | --- | --- | --- | --- |
| 0 | 25 | 426 | O=S(=O)(c1cccc2ccccc12)N1CCN(Cc2c[nH]cn2)c2ccc(-c3ccccc3)cc2C1 |  |  |
|  |  | 702 | c1ccc(-c2ccc3c(c2)CN(c2nnnn2-c2ccccc2)CCN3Cc2cnc[nH]2)cc1 |  |  |
|  |  | 124 | O=C(c1ccccc1SCCO)N1CCN(Cc2cnc[nH]2)c2ccc(-c3ccccc3)cc2C1 |  |  |
| 85 | 95 |  | O=C(c1ccccc1OC(F)(F)F)N1CCN(Cc2c[nH]cn2)c2ccc(-c3ccncc3)cc2C1 | 160 |  |
| 0 | 0 | 249 | O=C(c1cccc2ccccc12)N1CCN(Cc2c[nH]cn2)c2cc(NS(=O)(=O)c3ccccc3)ccc2C1 | 11000 |  |
| 0 | 0 | 177 | O=C(c1cccc2ccccc12)N1CCN(Cc2c[nH]cn2)c2ccc(-c3ccccn3)cc2C1 |  |  |
| 0 | 20 |  | O=C(c1cccc2ccccc12)N1CCN(Cc2c[nH]cn2)c2ccc(C3CCCCC3)cc2C1 |  |  |
|  |  | 228 | O=C(c1cccc2ccccc12)N1CCN(Cc2cnc[nH]2)c2ccc(Br)cc2C1 |  |  |
|  |  | 720 | COC(=O)c1ccccc1S(=O)(=O)N1CCN(Cc2c[nH]cn2)c2ccccc2C1 | 1600 |  |
|  |  | 3200 | COCC[C@H]1CN(C(=O)c2cccc3ccccc23)CCN1CCc1c[nH]cn1 |  |  |
|  |  | 1300 | COCC[C@H]1CN(C(=O)c2cccc3ccccc23)CCN1Cc1c[nH]cn1 |  |  |
| 0 | 90 |  | O=C(c1cccc2ccccc12)N1CCN(Cc2c[nH]cn2)c2ccc(-c3ccccc3)cc2C1 | 1600 | T/C (Mus musculus [4]): 136%; T/C (Mus musculus [9]): 96% |
|  |  | 95 | O=C(c1cccc2ccccc12)N1CCN(Cc2cnc[nH]2)c2ccc(-c3ccccc3)cc2C1 |  |  |
|  |  | 700 | O=C(Cc1ccccc1Oc1ccccc1)N1CCN(Cc2c[nH]cn2)c2ccccc2C1 |  |  |
|  |  | 1420 | N#CN=C(Nc1ccc(Cl)cc1)N1CCN(Cc2cnc[nH]2)c2ccc(-c3ccccc3)cc2C1 |  |  |
| 0 | 0 |  | c1ccc(-c2ccc3c(c2)CN(Cc2cccc4ccccc24)CCN3Cc2c[nH]cn2)cc1 |  |  |
|  |  | 10000 | COCC[C@H]1CN(C(=O)c2cccc3ccccc23)CCN1CCCc1c[nH]cn1 |  |  |
